From PubChem
Most compounds without a hit are left out; they make up all but 2.7% or so of the library.
TPT1 inh – inhibitors of Candida albicans tRNA 2'-phosphotransferase TPT1; 300,000 tested, 0.81% active; recombinant caTPT1, FP RNA substrate dephosphorylation; AID 1962; inhibition, % at 5 µM;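 active = inhibition above the mean of all tested compounds plus 3 SD, set per screening campaign, cut at about 24% in these data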;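 note: plate controls were DMSO alone for no effect and ferristatin control at 100 nM for full effect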
HNF4A DNA FP – change in binding of human HNF4 alpha to DNA; HNF4a-FITC DNA binding, fluorescence polarization, 1 h; 360,000 tested, 0.3% active; AID 1224865; activity change, % at 10 µM; P41235; in the data active = activity change above about 30%, passing the limit was not always enough
PP1 inh – blocks human PP1-alpha phosphatase, a PP5 counter-screen | purified PP1alpha, OMFP fluorescence | inhibition, % at 6.7 µM | 320,000 tested, 0.9% active;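 active = inhibition above the mean inhibition of all tested compounds plus 3 SD, computed separately for each screening campaign, cut at about 15% in these data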
NadD inh – NadD (S. aureus) enzyme inhibition | 360,000 tested, 0.78% active | purified NadD enzyme, colorimetric absorbance read-out | inhibition, % at 20 µM | AID 602399; in the data active = inhibition above about 26%
Rpn11 inh – inhibitors of human proteasome Rpn11; O00487; human 26S proteasome, Ub4-pepOG fluorescence polarization; 20S core pre-blocked with epoxomicin; inhibition, % at 20 µM; 360,000 tested, 0.59% active;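 active = inhibition at 20 µM, scaled to each plate's controls, above about 33%, limit read from the data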
CSN inh – blocks human CSN-mediated cullin deneddylation; Q92905; Purified CSN, SCF-Nedd8-OG deneddylation, fluorescence polarization; inhibition, % at 12.5 µM; 360,000 tested, 0.38% active; AID 651999;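 active = pattern-corrected inhibition above about 35%, with an unprinted fluorescence ratio check between 0.5 and 1.5, limit read from the data, passing the limit was not always enough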;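 note: 0% = enzyme with substrate and 100% = substrate without enzyme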
Target sequence (Q92905 whole entry, looked up, one chain of several): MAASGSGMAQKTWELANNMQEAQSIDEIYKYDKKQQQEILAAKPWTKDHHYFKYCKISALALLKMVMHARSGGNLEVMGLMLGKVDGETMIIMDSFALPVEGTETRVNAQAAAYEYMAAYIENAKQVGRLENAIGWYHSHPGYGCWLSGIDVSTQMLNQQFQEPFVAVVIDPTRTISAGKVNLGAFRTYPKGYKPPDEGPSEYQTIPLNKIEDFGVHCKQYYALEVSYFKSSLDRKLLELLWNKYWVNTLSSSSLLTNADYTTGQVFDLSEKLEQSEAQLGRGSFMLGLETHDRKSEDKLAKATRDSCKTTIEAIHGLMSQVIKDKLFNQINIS
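Assay system: HEK293T-derived human Csn5 enzyme; quantity: 0.24 nM enzyme; medium: Tris/NaCl/DTT buffer, pH 7.5; also added: substrate SCFSkp2-Nedd8OG, 10 nM; doses: 12.5 µM compound; schedule: 90 min reaction at room temperature; signal: FP; read-out: % inhibition of substrate cleavage by Csn5; benchmarks: substrate-only high control, full reaction low control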
PP1 inh confirm – human PP1 phosphatase inhibition, confirmation | shares compounds with PP1 inh | purified PP1alpha, OMFP substrate fluorescence | inhibition, % at 6.7 µM | 1,900 tested, 52% active;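 active = mean PP1 inhibition above a set limit taken from the earlier primary screen, cut at about 15% in these data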
PP5 inh counter – counter-screen for PP1 inhibitors: human PP5 phosphatase inhibition. shares compounds with PP1 inh. purified PP5c, OMFP fluorescence. inhibition, % at 6.7 µM. 1,900 tested, 4% active;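 active = mean PP5 inhibition over triplicate wells above about 9.5% taken from the earlier PP1 screen, limit read from the data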
Rpn11 inh conf – confirmation of human proteasome Rpn11 inhibitors; 1,900 tested, 29% active; purified human 26S proteasome, Ub4-pepOG fluorescence polarization; proteasome pretreated with epoxomicin; inhibition, % at 20 µM; shares compounds with Rpn11 inh
MMP-2 counter – MMP-2 (human) inhibition counter-screen; shares compounds with Rpn11 inh; AID 602330; 1,900 tested, 4% active; inhibition, % at 20 µM; recombinant MMP-2, FRET peptide cleavage fluorescence;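 note: human MMP-2 activated beforehand with APMA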
Thrombin inh – counter-screen for RPN11 inhibitors: inhibition of bovine thrombin; inhibition, % at 20 µM; bovine thrombin cleavage of Ub4-pepOG, fluorescence polarization; 1,900 tested, 13% active; shares compounds with Rpn11 inh;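 active = mean inhibition at least 40% at 20 µM, or signal 3 deviations below plate average, so some actives read negative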;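 note: plate controls were thrombin with DMSO for no effect and buffer wells lacking thrombin for full effect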
An asterisk follows results filed as active; · = no result given. Cut-off read from the data, not from the text of the source, unless noted: active = inhibition above about 40%; inactive = the rest.

SMILES	TPT1 inh	HNF4A DNA FP	PP1 inh	NadD inh	Rpn11 inh	CSN inh	PP1 inh confirm	PP5 inh counter	Rpn11 inh conf	MMP-2 counter	Thrombin inh
Cc1ccc(NC(=O)CCc2nc3sc4c(c3c(=O)[nH]2)CCCC4)nc1	17	18	0	11	49*	16	·	·	78*	-3	35
C#CC(CC)(CC)NC(=O)c1cc(S(=O)(=O)N2CCCCC2)ccc1N1CCOCC1	·	2	·	-2	3	0	·	·	·	·	·
Cc1ccc(NC(=O)c2ncn(CC(=O)NCc3ccc4[nH]ccc4c3)n2)cc1C	·	0	·	0	-1	-6	·	·	·	·	·
C/C(C/C(C)=C1/SC(=S)NC1=O)=C1\SC(=S)NC1=O	·	-15	·	14	76*	35	·	·	41*	16	-61
CC(C)(C)NS(=O)(=O)c1ccc(NC(=O)c2cc(-c3ccccc3)nc3ccccc23)cc1	2	0	3	18	3	0	·	·	·	·	·
O=C(CCNS(=O)(=O)c1ccccc1)N1CCC(Cc2ccccc2)CC1	2	-4	2	-4	1	1	·	·	·	·	·
Cc1cc(C(=O)N/N=C/c2ccc(-c3ccc([N+](=O)[O-])cc3C)o2)n[nH]1	11	10	-2	22	·	16	·	·	·	·	·
CCN1/C(=C\C(=S)Nc2ccccc2)Sc2ccccc21	-3	14	-6	9	11	0	·	·	·	·	·
O=C(OCC(=O)N1CCCC1=O)C1CCN(S(=O)(=O)c2ccc(Cl)c(C(F)(F)F)c2)CC1	·	0	-4	2	-1	-1	·	·	·	·	·
Cc1ccc(C(=O)c2ccccc2C(=O)OCC(=O)Nc2ccc(SC(F)F)cc2)cc1	-9	0	-1	4	8	-1	·	·	·	·	·
N#Cc1ccc(C23CC4(C2)[C@H](CN(P(=O)(c2ccccc2)c2ccccc2)[C@@H]4c2ccccc2)C3c2ccc(Cl)nc2)cc1 (some centres undefined)	-4	-2	18*	23	12	-1	6	4	·	·	·
CCCCn1c(N)c(N(CCOC)C(=O)c2cc(S(=O)(=O)N3CCOCC3)ccc2Cl)c(=O)[nH]c1=O	·	6	·	-2	-2	-1	·	·	·	·	·
O=C(CSc1nnc(SCc2ccc(Cl)cc2)s1)N/N=C/c1c[nH]c2ccccc12	-1	112*	25*	-7	125*	35	32*	1	68*	20	-3
O=c1[nH]c(/C=C/c2ccccc2Cl)nc2ccccc12	-3	79*	18*	-3	75*	28	25*	-6	25	8	-18
CCCCCCSc1cc(-c2nc3cc(C)ccn3c2NC2CCCCC2)ccc1OC	8	26	22*	-2	52*	17	11	-3	11	7	-12
Cc1cc(C)c(S(=O)(=O)Nc2ncn[nH]2)cc1C	0	6	0	1	0	3	·	·	·	·	·
O=C1Nc2ccccc2/C1=C/c1cnc(-c2ccccc2)[nH]1	-31	-20	35*	24	-7	6	35*	-1	·	·	·
CCCCCCCCCCOC(=O)Cn1c(COc2ccc(Cl)cc2)[n+](C)c2ccccc21	-5	13	48*	21	52*	5	21*	2	50*	-5	-18
Cc1ccc(C)c(OCCn2cc(/C=C(/C#N)C(=O)NCC3CCCO3)c3ccccc32)c1 (centres undefined)	10	1	53*	-5	100*	-3	2	-3	72*	-1	28
CN1CCc2nc3ccccc3c(C(=O)OCC(=O)N(CCC#N)c3ccccc3)c2C1	-6	6	-4	2	8	1	·	·	·	·	·
